# Assay results as given in paper PMC2932703 (Molecular cancer therapeutics, 2010).
# Read-outs that look alike come from different tables or passages of the source.
# Legend:
# NTR1 mRNA [1] = test: Northern blot of NTR1 mRNA expression in CRC cell lines; format: cell-based, human
# NTR1 promoter = test: NTR1 promoter-luciferase reporter assay; format: cell-based, human
# NTR1 protein = test: Western blot of NTR1 protein expression; format: cell-based, human; settings: SW480 and HT29 cells; 2.5 mM, 18 h
# Procedure, shortened: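 Cells were treated with 2.5 mM test compound or PBS vehicle for 18 h, then lysed in cell lysis buffer. Equal protein was run on bis-Tris gels and transferred to PVDF. Blots were incubated overnight in TBST with anti-human NTR1 antibody, then HRP secondary for 1 h, and detected by ECL. Blots were stripped and reprobed for β-actin; NTR1 bands were quantified densitometrically relative to β-actin.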
# [2] = system: cholecystokinin-B receptor mRNA; test: RNase protection assay, CCK; format: cell-based, human; settings: HT29 and SW480 cells; 2.5 mM NaBT, 20 h
# CCK-A receptor mRNA = test: RNase protection assay, CCK-A receptor mRNA; format: cell-based, human; settings: NaBT treatment; data not shown
# [3] = system: gastrin-releasing peptide receptor mRNA; test: RNase protection assay, gastrin-releasing peptide receptor mRNA; format: cell-based, human; settings: NaBT treatment; data not shown
# PTEN mRNA = test: Northern blot reprobed for PTEN expression; format: cell-based, human; settings: HT29 cells; blot stripped and reprobed
# phospho-ERK1/2 = test: Western blot of phospho-ERK1/2; format: cell-based, human; settings: SW480 and HCT116 cells; 18 h; NaBT 2.5 mM, apicidin 1 µM, Emodin 20 µM
# Procedure, shortened: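 HCT116 and SW480 cells were exposed 18 h to test compounds or DMSO vehicle. Whole-cell protein was extracted, run on bis-Tris gels and transferred to PVDF. Blots were probed overnight in TBST with phospho-ERK1/2 and total ERK1/2 antibodies, then HRP secondary for 1 h, and detected by ECL. pERK1/2 signal was quantified densitometrically relative to total ERK1/2.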
# c-myc mRNA = test: Northern blot of c-myc expression; format: cell-based, human
# Procedure, shortened: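 HCT116 cells in McCoy's 5A with 10% FBS were serum-starved 24 h, pretreated with 2.5 mM test compound for 6 h, then given 100 nM NT or PBS vehicle for a further 0.5, 1 and 2 h. Total RNA (35 µg) was run on 1.2% agarose/formaldehyde gels and blotted to nylon. Blots were hybridised 8–12 h at 65°C with a 32P-UTP cRNA c-myc probe, read by autoradiography and reprobed for GAPDH.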
# COX-2 mRNA = test: Northern blot of NT-induced COX-2 expression; format: cell-based, human; settings: HT29 cells; NaBT 2.5 mM pretreatment 6 h, then 100 nM NT
# IL-8 mRNA = test: RNase protection assay of IL-8 expression; format: cell-based, human; settings: HCT116 cells; NaBT alone
# NTR1 mRNA [4] = settings: breast cancer cells; cited from earlier work
# ERK = settings: human hepatocellular carcinoma cells; cited from earlier work
# [5] = HT29 cells, treatment for 4h, confirmed using SW620 cells
# [6] = all NTR1-positive cell lines tested: HT29, HCT116, SW480, SW620, KM20, HDACi
molecule,measurement,setting,value
N#CC(=C(/N)Sc1ccccc1N)/C(C#N)=C(/N)Sc1ccccc1N [Uo126],NTR1 mRNA expression,NTR1 mRNA [1],suppressed NTR1 mRNA expression in a time- and dose-dependent fashion
same,decrease in NTR1 promoter activity,"NTR1 promoter; SW480 cells, 5 µM, 16 h",approximately 70%
"CCCC(=O)[O-].[Na+] [NaBT, Sodium butyrate]",NTR1 expression (mRNA),"NTR1 mRNA [1]; SW480, HCT116 (Fig.1B), SW620, KM20 (data not shown), NaBT",inhibited NTR1 expression
same,NTR1 protein expression,NTR1 protein,decreased NTR1 protein expression
same,NTR1 promoter activity,"NTR1 promoter; SW480 and HCT116 cells, 2.5 mM NaBT, 20 h",dramatically decreased NTR1 promoter activity
same,cholecystokinin-B receptor mRNA expression,[2],did not affect mRNA expression
same,CCK-A receptor mRNA expression,CCK-A receptor mRNA,did not affect mRNA expression
same,gastrin-releasing peptide receptor mRNA expression,[3],did not affect mRNA expression
same,PTEN expression,PTEN mRNA,increased PTEN expression
same,phospho-ERK1/2 levels,phospho-ERK1/2,significantly decreased phospho-ERK1/2 levels
same,basal c-myc expression,c-myc mRNA; HCT116 cells,decreased basal c-myc expression
same,NT-stimulated c-myc induction,"c-myc mRNA; NaBT 2.5 mM pretreatment 6 h, then 100 nM NT",prevented NT-stimulated c-myc induction
same,NT-induced COX-2 expression,COX-2 mRNA,blocked
same,IL-8 expression,IL-8 mRNA,slightly increased IL-8 expression
CCC(=O)CCCCC[C@@H]1NC(=O)[C@H]2CCCCN2C(=O)[C@H]([C@@H](C)CC)NC(=O)[C@H](Cc2cn(OC)c3ccccc23)NC1=O [apicidin],NTR1 mRNA expression,NTR1 mRNA [1]; [5],significantly decreased NTR1 mRNA expression
same,NTR1 mRNA expression,NTR1 mRNA [1]; [6],suppressed NTR1
same,phospho-ERK1/2 levels,phospho-ERK1/2,significantly decreased phospho-ERK1/2 levels
Cn1cc(C2=C(c3ccc(Cl)cc3Cl)C(=O)NC2=O)c2ccccc21 [SB-216763],NTR1 mRNA expression,"NTR1 mRNA [1]; HT29 and SW480 cells, GSK-3β inhibitor over a time course",significantly upregulated NTR1 mRNA expression
same,NTR1 mRNA suppression resulting from NaBT treatment,"NTR1 mRNA [1]; HT29 cells, pre-treated 30 min, then combination with NaBT for 6 h",partially attenuated
Neurotensin [NT],c-myc expression,"c-myc mRNA; 100 nM NT, 0.5 h, 1 h and 2 h, serum-starved cells",increased c-myc expression in time-dependent fashion
C[S+]([O-])c1ccc(-c2nc(-c3ccncc3)c(-c3ccc(F)cc3)[nH]2)cc1 (centres unmarked) [SB-203580],NTR1 mRNA expression,NTR1 mRNA [1],did not affect NTR1 expression
Cc1cc(O)c2c(c1)C(=O)c1cc(O)cc(O)c1C2=O [emodin],phospho-ERK1/2 levels,phospho-ERK1/2,did not affect ERK1/2 levels
[Cl-].[Li+] [LiCl],NTR1 mRNA,NTR1 mRNA [4],increased
CCCC(CCC)C(=O)O [valproic acid],NTR1 mRNA expression,NTR1 mRNA [1]; [6],suppressed NTR1
same,activation of ERK,ERK,decreased activation of ERK
Nc1ccccc1NC(=O)c1ccc(CNC(=O)OCc2cccnc2)cc1 [entinostat],NTR1 mRNA expression,NTR1 mRNA [1]; [6],suppressed NTR1
COc1cccc(-c2cc(=O)c3ccccc3o2)c1N [PD98059],NTR1 mRNA expression,"NTR1 mRNA [1]; HCT116 and SW480 cells (also SW620, KM20 data not shown), 16 h, Uo126 0.5-5 µM, PD98059 20 µM, SB-203580 10 µM",identical to those using Uo126
"CC(/C=C/C(=O)NO)=C\[C@@H](C)C(=O)c1ccc(N(C)C)cc1 [TSA, Trichostatin A]",NTR1 mRNA expression,NTR1 mRNA [1]; [5],significantly decreased NTR1 mRNA expression
same,NTR1 mRNA expression,NTR1 mRNA [1]; [6],suppressed NTR1
